Data as given in ChEMBL document CHEMBL1123771, “Synthesis and structure-activity relationships of potent new angiotensin converting enzyme inhibitors containing saturated bicyclic amino acids” (J Med Chem, 1987).

What was measured:
Rattus norvegicus [1] = experiment: Maximum change in mean aortic blood pressure in conscious renal 2-kidney/1-clip goldblatt hypertensive rat at a dose 30 mg/kg administered orally at 6 h; 4 animals tested; type: functional, Artery; conditions: route oral
Rattus norvegicus [2] = experiment: Mean aortic base line blood pressure in conscious renal 2-kidney/1-clip goldblatt hypertensive rat at a dose 30 mg/kg administered orally; type: functional, Artery; conditions: route oral
[3] = target: T1, Angiotensin-converting enzyme (Rattus norvegicus, UniProt P47820); experiment: Inhibition of rat Angiotensin I converting enzyme (ACE), using Hip-Gly-Gly as synthetic substrate.
T1 sequence (P47820 whole entry): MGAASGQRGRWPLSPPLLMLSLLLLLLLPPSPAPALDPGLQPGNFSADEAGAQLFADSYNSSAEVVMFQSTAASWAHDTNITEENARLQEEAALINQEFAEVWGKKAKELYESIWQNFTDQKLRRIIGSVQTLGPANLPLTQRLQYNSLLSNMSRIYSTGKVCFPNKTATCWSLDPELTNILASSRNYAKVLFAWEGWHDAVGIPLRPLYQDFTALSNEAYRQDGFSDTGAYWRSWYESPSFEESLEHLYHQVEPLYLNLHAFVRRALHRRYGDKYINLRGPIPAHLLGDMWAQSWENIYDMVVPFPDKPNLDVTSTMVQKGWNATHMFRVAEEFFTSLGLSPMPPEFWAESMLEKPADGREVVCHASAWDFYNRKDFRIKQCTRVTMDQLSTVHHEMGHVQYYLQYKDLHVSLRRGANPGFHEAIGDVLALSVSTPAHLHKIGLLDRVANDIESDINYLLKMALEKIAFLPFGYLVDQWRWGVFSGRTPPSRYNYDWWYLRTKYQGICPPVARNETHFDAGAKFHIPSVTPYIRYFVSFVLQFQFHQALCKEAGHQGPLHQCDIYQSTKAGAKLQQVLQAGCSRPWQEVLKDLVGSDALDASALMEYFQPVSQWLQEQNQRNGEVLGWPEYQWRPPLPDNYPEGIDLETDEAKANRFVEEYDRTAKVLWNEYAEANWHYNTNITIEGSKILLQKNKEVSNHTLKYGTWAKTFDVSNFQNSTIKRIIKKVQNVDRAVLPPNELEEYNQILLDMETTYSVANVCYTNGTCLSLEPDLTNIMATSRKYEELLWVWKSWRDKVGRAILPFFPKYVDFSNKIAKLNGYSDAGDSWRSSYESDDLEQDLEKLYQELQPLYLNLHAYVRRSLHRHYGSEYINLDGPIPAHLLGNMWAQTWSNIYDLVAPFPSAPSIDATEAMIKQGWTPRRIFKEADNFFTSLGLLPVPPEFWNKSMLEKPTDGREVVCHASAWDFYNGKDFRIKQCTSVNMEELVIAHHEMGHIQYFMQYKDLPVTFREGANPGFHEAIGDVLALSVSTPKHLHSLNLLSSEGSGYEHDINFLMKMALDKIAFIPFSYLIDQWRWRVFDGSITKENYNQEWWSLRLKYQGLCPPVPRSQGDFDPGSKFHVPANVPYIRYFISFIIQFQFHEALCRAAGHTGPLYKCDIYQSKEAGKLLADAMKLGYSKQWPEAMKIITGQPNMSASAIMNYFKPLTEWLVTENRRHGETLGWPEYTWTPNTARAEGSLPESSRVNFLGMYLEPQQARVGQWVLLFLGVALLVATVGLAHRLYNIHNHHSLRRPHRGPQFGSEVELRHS
Method in brief: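 Radioassay of converting-enzyme activity with Hip-Gly-Gly as substrate; compounds dissolved at 2–5 mg/mL in Me2SO, then diluted to test concentrations in pH 8 buffer (0.05 M Hepes, 0.1 M NaCl, 0.6 M Na2SO4).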

Rattus norvegicus [4] = experiment: Maximum change in mean aortic blood pressure in conscious renal 2-kidney/1-clip goldblatt hypertensive rat at a dose 30 mg/kg administered orally at 8h; 3 animals tested; type: functional, Artery; conditions: route oral
Method in brief: (§1)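 Male Sprague–Dawley rats made hypertensive at 4 weeks old by silver clip (0.2-mm gap) on left renal artery, contralateral kidney intact; 4–8 weeks development, cannulated (280–320 g), only mean aortic pressure >160 mmHg used. Oral dosing; 1-min running-average aortic pressure and heart rate logged every 30 min; maximum change from base line, mean ± SEM.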

Rattus norvegicus [5] = experiment: Maximum change in mean aortic blood pressure in conscious renal 2-kidney/1-clip goldblatt hypertensive rat at a dose 30 mg/kg administered orally at 5h; 4 animals tested; type: functional, Artery; conditions: route oral
Method in brief: (§2)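 Male Sprague–Dawley rats, 4 weeks old, given a silver clip (0.2-mm gap) on the left renal artery with the other kidney intact. Hypertension developed over 4–8 weeks, then rats (280–320 g) were aortic-cannulated; only those with mean pressure >160 mmHg were used. Oral dosing. One-minute running averages were logged every 30 min. Results are mean ± 1 SEM, from 3–5 rats.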

Rattus norvegicus [6] = experiment: Maximum change in mean aortic blood pressure in conscious renal 2-kidney/1-clip goldblatt hypertensive rat at a dose 30 mg/kg administered orally at 8h; 4 animals tested; type: functional, Artery; conditions: route oral; method in brief: as §2
Rattus norvegicus [7] = experiment: Maximum change in mean aortic blood pressure in conscious renal 2-kidney/1-clip goldblatt hypertensive rat at a dose 10 mg/kg administered orally at 3 hr; 5 animals tested; type: functional, Artery; conditions: route oral; method in brief: as §2
Rattus norvegicus [8] = experiment: Mean aortic base line blood pressure in conscious renal 2-kidney/1-clip goldblatt hypertensive rat at a dose 3 mg/kg administered orally; type: functional, Artery; conditions: route oral; method in brief: as §2
Rattus norvegicus [9] = experiment: Maximum change in mean aortic blood pressure in conscious renal 2-kidney/1-clip goldblatt hypertensive rat at a dose 30 mg/kg administered orally at 5h; 5 animals tested; type: functional, Artery; conditions: route oral; method in brief: as §2
Rattus norvegicus [10] = experiment: Mean aortic base line blood pressure in conscious renal 2-kidney/1-clip goldblatt hypertensive rat at a dose 10 mg/kg administered orally; type: functional, Artery; conditions: route oral; method in brief: as §2
Rattus norvegicus [11] = experiment: Maximum change in mean aortic blood pressure in conscious renal 2-kidney/1-clip goldblatt hypertensive rat at a dose 3 mg/kg administered orally at 8h; 5 animals tested; type: functional, Artery; conditions: route oral; method in brief: as §2
Rattus norvegicus [12] = experiment: Maximum change in mean aortic blood pressure in conscious renal 2-kidney/1-clip goldblatt hypertensive rat at a dose 3.0 mg/kg administered orally at 5h; 4 animals tested; type: functional, Artery; conditions: route oral; method in brief: as §2
Rattus norvegicus [13] = experiment: Mean aortic base line blood pressure in conscious renal 2-kidney/1-clip goldblatt hypertensive rat at a dose 0.3 mg/kg administered orally; type: functional, Artery; conditions: route oral
Rattus norvegicus [14] = experiment: Maximum change in mean aortic blood pressure in conscious renal 2-kidney/1-clip goldblatt hypertensive rat at a dose 1.0 mg/kg administered orally at 5h; 4 animals tested; type: functional, Artery; conditions: route oral; method in brief: as §2
Rattus norvegicus [15] = experiment: Maximum change in mean aortic blood pressure in conscious renal 2-kidney/1-clip goldblatt hypertensive rat at a dose 30 mg/kg administered orally at 10h; 4 animals tested; type: functional, Artery; conditions: route oral; method in brief: as §2
Rattus norvegicus [16] = experiment: Mean aortic base line blood pressure in conscious renal 2-kidney/1-clip goldblatt hypertensive rat at a dose 0.1 mg/kg administered orally; type: functional, Artery; conditions: route oral; method in brief: as §2
Rattus norvegicus [17] = experiment: Mean aortic base line blood pressure in conscious renal 2-kidney/1-clip goldblatt hypertensive rat at a dose 1.0 mg/kg administered orally; type: functional, Artery; conditions: route oral; method in brief: as §2
Rattus norvegicus [18] = experiment: Mean aortic base line blood pressure in conscious renal 2-kidney/1-clip goldblatt hypertensive rat at a dose 3.0 mg/kg administered orally; type: functional, Artery; conditions: route oral
Rattus norvegicus [19] = experiment: Maximum change in mean aortic blood pressure in conscious renal 2-kidney/1-clip goldblatt hypertensive rat at a dose 0.3 mg/kg administered orally at 8h; 4 animals tested; type: functional, Artery; conditions: route oral; method in brief: as §2
Rattus norvegicus [20] = experiment: Maximum change in mean aortic blood pressure in conscious renal 2-kidney/1-clip goldblatt hypertensive rat at a dose 30 mg/kg administered orally at 6 h; 3 animals tested; type: functional, Artery; conditions: route oral; method in brief: as §1

Q: With `CC(CS)C(=O)N1CC2CCCCC2C1C(=O)O` (stereo not drawn) as the compound, how does the “Mean aortic blood pressure” value (Rattus norvegicus [1]) read?
A: -50 mmHg

Q: What about the “Mean aortic blood pressure” value (Rattus norvegicus [2]) of the same compound?
A: 152 mmHg

Q: With `CC(CS)C(=O)N1[C@H](C(=O)O)C[C@@H]2CCCC[C@@H]21` (stereo in doubt; 9d) as the compound, how does the IC50 [3] read?
A: 1100 nM

Q: For `CC(CSC(=O)c1ccccc1)C(=O)N1[C@H](C(=O)O)C[C@@H]2CCCC[C@@H]21` (stereo partly drawn), which IC50 [3] is on record?
A: 540 nM

Q: With `C1CCC(NC2CCCCC2)CC1.CC(CS)C(=O)N1C(=O)C2CCCCC2C1C(=O)O` (stereo not drawn) as the compound, how does the “Mean aortic blood pressure” value (Rattus norvegicus [4]) read?
A: -100 mmHg

Q: What about the “Mean aortic blood pressure” value (Rattus norvegicus [2]) of the same compound?
A: 192 mmHg

Q: For `C[C@H](N[C@@H](CCc1ccccc1)C(=O)O)C(=O)N1[C@H](C(=O)O)C[C@@H]2CCCC[C@@H]21`, which “Mean aortic blood pressure” value (Rattus norvegicus [5]) is on record?
A: -104 mmHg

Q: What about the “Mean aortic blood pressure” value (Rattus norvegicus [2]) of the same compound?
A: 198 mmHg

Q: Which IC50 [3] does the source give for `CC(=O)SCC(C)C(=O)N1[C@H](C(=O)O)C[C@@H]2CCCC[C@@H]21` (stereo in doubt; 9b) here?
A: 35000 nM

Q: Which IC50 [3] does the source give for `O=C(O)[C@@H]1CCCN1C(=O)CCS` here?
A: 820 nM

Q: For `CC(=O)SCCC(=O)N1[C@H](C(=O)O)C[C@@H]2CCCC[C@@H]21` (stereo in doubt; 8a), which IC50 [3] is on record?
A: 560 nM

Q: Which results are given for `O=C(NC(Cc1ccccc1)C(=O)CCC(=O)N1C(C(=O)O)CC2CCCCC21)c1ccccc1` (stereo not drawn)?
A: IC50 [3]: 11 nM; Mean aortic blood pressure (Rattus norvegicus [2]): 169 mmHg; Mean aortic blood pressure (Rattus norvegicus [6]): -27 mmHg

Q: With `CC(CS)C(=O)N1C(=O)CCC1C(=O)O` (stereo not drawn) as the compound, how does the IC50 [3] read?
A: 9.3 nM

Q: What about the “Mean aortic blood pressure” value (Rattus norvegicus [4]) of the same compound?
A: -48 mmHg

Q: And the “Mean aortic blood pressure” value (Rattus norvegicus [2])?
A: 185 mmHg

Q: How did the IC50 [3] turn out when `O=C(O)C1Cc2ccccc2N1C(=O)CCS` (stereo not drawn) was run?
A: 140 nM

Q: Which results are given for `O=C(O)[C@@H]1C[C@@H]2CCCC[C@@H]2N1C(=O)CCS` (stereo in doubt; 8b)?
A: Mean aortic blood pressure (Rattus norvegicus [7]): -89 mmHg; IC50 [3]: 13 nM; Mean aortic blood pressure (Rattus norvegicus [8]): 198 mmHg; Mean aortic blood pressure (Rattus norvegicus [9]): -91 mmHg; Mean aortic blood pressure (Rattus norvegicus [2]): 198 mmHg; Mean aortic blood pressure (Rattus norvegicus [10]): 198 mmHg; Mean aortic blood pressure (Rattus norvegicus [11]): -73 mmHg

Q: How did the “Mean aortic blood pressure” value (Rattus norvegicus [12]) turn out when `CC(CS)C(=O)N1[C@H](C(=O)O)C[C@@H]2CCCC[C@@H]21` (stereo in doubt; 9c) was run?
A: -81 mmHg

Q: What about the “Mean aortic blood pressure” value (Rattus norvegicus [13]) of the same compound?
A: 185 mmHg

Q: What about the “Mean aortic blood pressure” value (Rattus norvegicus [14]) of the same compound?
A: -72 mmHg

Q: What about the “Mean aortic blood pressure” value (Rattus norvegicus [15]) of the same compound?
A: -115 mmHg

Q: And the IC50 [3]?
A: 7.7 nM

Q: And the “Mean aortic blood pressure” value (Rattus norvegicus [16])?
A: 184 mmHg

Q: What about the “Mean aortic blood pressure” value (Rattus norvegicus [17]) of the same compound?
A: 178 mmHg

Q: And the “Mean aortic blood pressure” value (Rattus norvegicus [18])?
A: 190 mmHg

Q: And the “Mean aortic blood pressure” value (Rattus norvegicus [2]; 30 mg/kg)?
A: 197 mmHg

Q: What about the “Mean aortic blood pressure” value (Rattus norvegicus [19]) of the same compound?
A: -19 mmHg

Q: How did the IC50 [3] turn out when `CC(CS)C(=O)N1[C@H](C(=O)O)C[C@@H]2CCCC[C@@H]21` (stereo in doubt; 9f) was run?
A: 5.2 nM

Q: And the “Mean aortic blood pressure” value (Rattus norvegicus [20])?
A: -72 mmHg

Q: What about the “Mean aortic blood pressure” value (Rattus norvegicus [2]; 30 mg/kg) of the same compound?
A: 193 mmHg
